Measured values as given in ChEMBL document CHEMBL1145037, “Structural properties of dibenzosuberanylpiperazine derivatives for efficient reversal of chloroquine resistance in Plasmodium chabaudi” (2003).

Experiments:
[1] = Antimalarial activity was determined in female mice (Mus musculus) after intraperitoneal administration of 50 mg; format: functional, Plasmodium chabaudi
Procedure, shortened: (§1)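 4- to 5-week-old female ICR (CD-1) mice infected iv with 5×10^6 parasitized RBC of CQ-resistant 3CQ line of P. chabaudi AS, thawed from cryopreserved stock. Compound dissolved in DMSO, diluted with saline to 10% (w/v) DMSO, given ip 2 h post-infection and daily for 3 more days (four injections). Parasitemia (PRBC per 10 000 RBC, Giemsa thin films) read daily for 5 days; two mice per compound, three or five for some.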

[2] = chloroquine-resistant reversal activity was determined in female mice (Mus musculus) after intraperitoneal administration of 50 mg; format: functional, Plasmodium chabaudi
Procedure, shortened: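 Female ICR CD-1 mice, 4–5 weeks old, given 5×10^6 P. chabaudi AS 3CQ (CQ-resistant) line PRBC iv (thawed from cryopreserved blood). 2 h later, test compound (in DMSO diluted with saline to 10% DMSO) ip plus chloroquine 3 or 4 mg/kg ip, repeated daily for 4 total injections. Controls: DMSO, CQ alone, compound alone. Parasitemia per 10 000 RBC on Giemsa smears daily for 5 days.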

Mus musculus [3] = test: Chloroquine resistant reversal activity was determined in female mice after intraperitoneal administration of 50 mg and 4 mg of chloroquine; format: functional
Procedure, shortened: (§2)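 Female ICR (CD-1) mice, 4-5 weeks old, infected iv with 5×10^6 PRBC of CQ-resistant 3CQ line of P. chabaudi AS (cryopreserved stock). 2 h later, test compound (in DMSO diluted with saline to 10% w/v DMSO) given ip, followed by ip CQ; repeated for 3 more days (four injections). Groups: DMSO, CQ alone, compound alone, combination. Parasitemia from Giemsa thin films, daily days 0-4.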

Mus musculus [4] = test: Antimalarial activity was determined in female mice after intraperitoneal administration of 15 mg of the compound; format: functional; procedure, shortened: as §1
Mus musculus [5] = test: Chloroquine resistant reversal activity was determined on day 0 in female mice after intraperitoneal administration of 10 mg and 4 mg of chloroquine; format: functional; procedure, shortened: as §2
Mus musculus [6] = test: Chloroquine resistant reversal activity was determined on day 0 in female mice after intraperitoneal administration of 15 mg and 4 mg of chloroquine; format: functional; procedure, shortened: as §2
Mus musculus [7] = test: Chloroquine resistant reversal activity was determined on day 0 in female mice after intraperitoneal administration of 5 mg and 4 mg of chloroquine; format: functional; procedure, shortened: as §2
Mus musculus [8] = test: Chloroquine resistant reversal activity was determined in female mice after intraperitoneal administration of 15 mg and 4 mg of chloroquine; format: functional; procedure, shortened: as §2
Mus musculus [9] = test: Chloroquine resistant reversal activity was determined on day 1 in female mice after intraperitoneal administration of 10 mg and 4 mg of chloroquine; format: functional; procedure, shortened: as §2
Mus musculus [10] = test: Chloroquine resistant reversal activity was determined on day 1 in female mice after intraperitoneal administration of 15 mg and 4 mg of chloroquine; format: functional; procedure, shortened: as §2
Mus musculus [11] = test: Chloroquine resistant reversal activity was determined on day 1 in female mice after intraperitoneal administration of 5 mg and 4 mg of chloroquine; format: functional; procedure, shortened: as §2
Mus musculus [12] = test: Chloroquine resistant reversal activity was determined on day 2 in female mice after intraperitoneal administration of 10 mg and 4 mg of chloroquine; format: functional; procedure, shortened: as §2
Mus musculus [13] = test: Chloroquine resistant reversal activity was determined on day 2 in female mice after intraperitoneal administration of 15 mg and 4 mg of chloroquine; format: functional; procedure, shortened: as §2
Mus musculus [14] = test: Chloroquine resistant reversal activity was determined on day 2 in female mice after intraperitoneal administration of 5 mg and 4 mg of chloroquine; format: functional; procedure, shortened: as §2
Mus musculus [15] = test: Chloroquine resistant reversal activity was determined on day 3 in female mice after intraperitoneal administration of 10 mg and 4 mg of chloroquine; format: functional; procedure, shortened: as §2
Mus musculus [16] = test: Chloroquine resistant reversal activity was determined on day 3 in female mice after intraperitoneal administration of 15 mg and 4 mg of chloroquine; format: functional; procedure, shortened: as §2
Mus musculus [17] = test: Chloroquine resistant reversal activity was determined on day 3 in female mice after intraperitoneal administration of 5 mg and 4 mg of chloroquine; format: functional; procedure, shortened: as §2
Mus musculus [18] = test: Chloroquine resistant reversal activity was determined on day 4 in female mice after intraperitoneal administration of 10 mg and 4 mg of chloroquine; format: functional; procedure, shortened: as §2
Mus musculus [19] = test: Chloroquine resistant reversal activity was determined on day 4 in female mice after intraperitoneal administration of 15 mg and 4 mg of chloroquine; format: functional; procedure, shortened: as §2
Mus musculus [20] = test: Chloroquine resistant reversal activity was determined on day 4 in female mice after intraperitoneal administration of 5 mg and 4 mg of chloroquine; format: functional; procedure, shortened: as §2
Mus musculus [21] = test: Chloroquine resistant reversal activity was determined on day 0 in female mice after intraperitoneal administration of 30 mg and 4 mg of chloroquine; format: functional; procedure, shortened: as §2
Mus musculus [22] = test: Chloroquine resistant reversal activity was determined on day 0 in female mice after intraperitoneal administration of 50 mg and 4 mg of chloroquine; format: functional; procedure, shortened: as §2
Mus musculus [23] = test: Chloroquine resistant reversal activity was determined on day 1 in female mice after intraperitoneal administration of 30 mg and 4 mg of chloroquine; format: functional; procedure, shortened: as §2
Mus musculus [24] = test: Chloroquine resistant reversal activity was determined on day 1 in female mice after intraperitoneal administration of 40 mg and 4 mg of chloroquine; format: functional; procedure, shortened: as §2
Mus musculus [25] = test: Chloroquine resistant reversal activity was determined on day 1 in female mice after intraperitoneal administration of 50 mg and 4 mg of chloroquine; format: functional; procedure, shortened: as §2
Mus musculus [26] = test: Chloroquine resistant reversal activity was determined on day 2 in female mice after intraperitoneal administration of 30 mg and 4 mg of chloroquine; format: functional; procedure, shortened: as §2
Mus musculus [27] = test: Chloroquine resistant reversal activity was determined on day 2 in female mice after intraperitoneal administration of 40 mg and 4 mg of chloroquine; format: functional; procedure, shortened: as §2
Mus musculus [28] = test: Chloroquine resistant reversal activity was determined on day 2 in female mice after intraperitoneal administration of 50 mg and 4 mg of chloroquine; format: functional; procedure, shortened: as §2
Mus musculus [29] = test: Chloroquine resistant reversal activity was determined on day 3 in female mice after intraperitoneal administration of 30 mg and 4 mg of chloroquine; format: functional; procedure, shortened: as §2
Mus musculus [30] = test: Chloroquine resistant reversal activity was determined on day 3 in female mice after intraperitoneal administration of 50 mg and 4 mg of chloroquine; format: functional; procedure, shortened: as §2
Mus musculus [31] = test: Chloroquine resistant reversal activity was determined on day 4 in female mice after intraperitoneal administration of 30 mg and 4 mg of chloroquine; format: functional; procedure, shortened: as §2
Mus musculus [32] = test: Chloroquine resistant reversal activity was determined on day 4 in female mice after intraperitoneal administration of 40 mg and 4 mg of chloroquine; format: functional; procedure, shortened: as §2
Mus musculus [33] = test: Chloroquine resistant reversal activity was determined on day 4 in female mice after intraperitoneal administration of 50 mg and 4 mg of chloroquine; format: functional; procedure, shortened: as §2
Mus musculus [34] = test: Chloroquine resistant reversal activity was determined on day 0 in female mice after intraperitoneal administration of 40 mg and 4 mg of chloroquine; format: functional; procedure, shortened: as §2
Mus musculus [35] = test: Chloroquine resistant reversal activity was determined on day 3 in female mice after intraperitoneal administration of 40 mg and 4 mg of chloroquine; format: functional; procedure, shortened: as §2
Mus musculus [36] = test: Chloroquine resistant reversal activity was determined in female mice after intraperitoneal administration of 50 mg and 3 mg of chloroquine; format: functional; procedure, shortened: as §2

For CCCCCCCCCCCCCCC(O)CN1CCN(C2c3ccccc3CCc3ccccc32)CC1 (stereo unspecified), the Antimalarial activity [1] was 122% and the Reversal activity [2] was 110%.
In the case of C=CCCC(O)CN1CCN(C2c3ccccc3CCc3ccccc32)CC1 (stereo unspecified), the Antimalarial activity [1] is reported as 101% and the Reversal activity [2] is reported as 0%.
In the case of CCC(O)CN1CCN(C2c3ccccc3CCc3ccccc32)CC1 (stereo unspecified), the Antimalarial activity [1] is reported as 99% and the Reversal activity (Mus musculus [3]) is reported as 0%.
Work on C=CC(C)N1CCN(C2c3ccccc3CCc3ccccc32)CC1 (stereo unspecified) yielded an Antimalarial activity [1] of 22% and a Reversal activity (Mus musculus [3]) of 0%.
Work on Cl.c1ccc2c(c1)CCc1ccccc1C2N1CCNCC1 yielded an Antimalarial activity [1] of 68% and a Reversal activity (Mus musculus [3]) of 2%.
For Cl.c1ccc2c(c1)CCc1ccccc1C2N1CCN(C2c3ccccc3CCc3ccccc32)CC1, the Antimalarial activity [1] was 108% and the Reversal activity [2] was 81%.
CCCCCCC(O)CN1CCN(C2c3ccccc3CCc3ccccc32)CC1 (stereo unspecified) gave an Antimalarial activity [1] of 92% and a Reversal activity [2] of 102%.
Molecule C=CC(CO)N1CCN(C2c3ccccc3CCc3ccccc32)CC1 (stereo unspecified) has an Antimalarial activity (Mus musculus [4]) of 103%, a Reversal activity (Mus musculus [5]) of 0% and a Reversal activity (Mus musculus [6]) of 0%. The Reversal activity (Mus musculus [7]) was 0%, the Reversal activity (Mus musculus [8]) was 2.6% and the Reversal activity (Mus musculus [9]) was 59%. The Reversal activity (Mus musculus [10]) was 37%, the Reversal activity (Mus musculus [11]) was 69% and the Reversal activity (Mus musculus [12]) was 37%. For the same molecule, the Reversal activity (Mus musculus [13]) was 13%, the Reversal activity (Mus musculus [14]) was 35% and the Reversal activity (Mus musculus [15]) was 23%. The Reversal activity (Mus musculus [16]) was 4%, the Reversal activity (Mus musculus [17]) was 33% and the Reversal activity (Mus musculus [18]) was 8.6%. It also gave a Reversal activity (Mus musculus [19]) of 2.6% and a Reversal activity (Mus musculus [20]) of 17%.
Molecule CC(=O)OCC#CCN1CCN(C2c3ccccc3CCc3ccccc32)CC1 has an Antimalarial activity [1] of 116% and a Reversal activity (Mus musculus [3]) of 0%.
For OC(COc1ccccc1)CN1CCN(C2c3ccccc3CCc3ccccc32)CC1 (stereo unspecified), the Antimalarial activity [1] was 136% and the Reversal activity [2] was 113%.
CCCCCCCCCCCCCCCCC(O)CN1CCN(C2c3ccccc3CCc3ccccc32)CC1 (stereo unspecified) gave an Antimalarial activity [1] of 67% and a Reversal activity [2] of 68%.
In the case of OCC#CCN1CCN(C2c3ccccc3CCc3ccccc32)CC1, the Antimalarial activity [1] is reported as 121% and the Reversal activity (Mus musculus [3]) is reported as 0%.
C=CC(O)CN1CCN(C2c3ccccc3CCc3ccccc32)CC1 (stereo unspecified) showed an Antimalarial activity [1] of 82%, a Reversal activity (Mus musculus [3]) of 0% and a Reversal activity (Mus musculus [5]) of 0%. For the same molecule, the Reversal activity (Mus musculus [6]) was 0%, the Reversal activity (Mus musculus [21]) was 0% and the Reversal activity (Mus musculus [22]) was 0%. For the same molecule, the Reversal activity (Mus musculus [7]) was 0%, the Reversal activity (Mus musculus [9]) was 62% and the Reversal activity (Mus musculus [10]) was 49%. For the same molecule, the Reversal activity (Mus musculus [23]) was 55%, the Reversal activity (Mus musculus [24]) was 33% and the Reversal activity (Mus musculus [25]) was 42%. For the same molecule, the Reversal activity (Mus musculus [11]) was 76%, the Reversal activity (Mus musculus [12]) was 21% and the Reversal activity (Mus musculus [13]) was 16%. It also gave a Reversal activity (Mus musculus [26]) of 38%, a Reversal activity (Mus musculus [27]) of 10% and a Reversal activity (Mus musculus [28]) of 6.2%. The Reversal activity (Mus musculus [14]) was 32%, the Reversal activity (Mus musculus [15]) was 7.9% and the Reversal activity (Mus musculus [16]) was 9.5%. The Reversal activity (Mus musculus [29]) was 2.9%, the Reversal activity (Mus musculus [30]) was 0% and the Reversal activity (Mus musculus [17]) was 12%. The Reversal activity (Mus musculus [18]) was 6%, the Reversal activity (Mus musculus [19]) was 5.4% and the Reversal activity (Mus musculus [31]) was 0%. The Reversal activity (Mus musculus [32]) was 0%, the Reversal activity (Mus musculus [33]) was 0% and the Reversal activity (Mus musculus [20]) was 11%. It also gave a Reversal activity (Mus musculus [34]) of 0% and a Reversal activity (Mus musculus [35]) of 0%.
In the case of CCCCCCCCC(O)CN1CCN(C2c3ccccc3CCc3ccccc32)CC1 (stereo unspecified), the Antimalarial activity [1] is reported as 152% and the Reversal activity [2] is reported as 84%.
C=CCCCCCCC(O)CN1CCN(C2c3ccccc3CCc3ccccc32)CC1 (stereo unspecified) gave an Antimalarial activity [1] of 68% and a Reversal activity [2] of 6.8%.
Molecule COc1ccc(OCC(O)CN2CCN(C3c4ccccc4CCc4ccccc43)CC2)cc1 (stereo unspecified) has an Antimalarial activity [1] of 147% and a Reversal activity (Mus musculus [36]) of 90%.
CCCCCCCCCCCCC(O)CN1CCN(C2c3ccccc3CCc3ccccc32)CC1 (stereo unspecified) gave an Antimalarial activity [1] of 138% and a Reversal activity [2] of 64%.
With C=CCCCCC(O)CN1CCN(C2c3ccccc3CCc3ccccc32)CC1 (stereo unspecified) the Antimalarial activity [1] was 108% and the Reversal activity [2] was 8.9%.
